The values that follow come from ChEMBL document CHEMBL1133454, “Structure-activity studies of reduced-size gonadotropin-releasing hormone agonists derived from the sequence of an endothelin antagonist” (J Med Chem, 2000).

Square brackets hold non-standard residues; d marks the D form. Peptide text beside a SMILES is read from it. * marks the point of attachment. X1 = CC(C)C[C@@H](C(=O)*)N1C(=O)N[C@H](Cc2c[nH]c3ccccc23)C1=O

The target of one experiment is T1, Endothelin receptor (Rattus norvegicus, UniProt P26684+P21451).
T1 sequence (P26684 whole entry): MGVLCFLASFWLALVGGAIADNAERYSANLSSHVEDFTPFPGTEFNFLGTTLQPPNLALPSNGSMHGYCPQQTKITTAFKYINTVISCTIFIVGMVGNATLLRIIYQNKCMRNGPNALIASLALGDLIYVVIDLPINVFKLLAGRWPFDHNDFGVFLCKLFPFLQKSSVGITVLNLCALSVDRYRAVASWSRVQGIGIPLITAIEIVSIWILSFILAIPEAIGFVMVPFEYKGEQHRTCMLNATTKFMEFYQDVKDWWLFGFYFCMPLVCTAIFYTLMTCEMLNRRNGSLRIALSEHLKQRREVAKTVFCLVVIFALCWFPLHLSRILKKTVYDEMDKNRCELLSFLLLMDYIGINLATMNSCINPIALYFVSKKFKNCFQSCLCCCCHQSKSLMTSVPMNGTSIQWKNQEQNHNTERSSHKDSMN
T1 sequence (P21451 whole entry): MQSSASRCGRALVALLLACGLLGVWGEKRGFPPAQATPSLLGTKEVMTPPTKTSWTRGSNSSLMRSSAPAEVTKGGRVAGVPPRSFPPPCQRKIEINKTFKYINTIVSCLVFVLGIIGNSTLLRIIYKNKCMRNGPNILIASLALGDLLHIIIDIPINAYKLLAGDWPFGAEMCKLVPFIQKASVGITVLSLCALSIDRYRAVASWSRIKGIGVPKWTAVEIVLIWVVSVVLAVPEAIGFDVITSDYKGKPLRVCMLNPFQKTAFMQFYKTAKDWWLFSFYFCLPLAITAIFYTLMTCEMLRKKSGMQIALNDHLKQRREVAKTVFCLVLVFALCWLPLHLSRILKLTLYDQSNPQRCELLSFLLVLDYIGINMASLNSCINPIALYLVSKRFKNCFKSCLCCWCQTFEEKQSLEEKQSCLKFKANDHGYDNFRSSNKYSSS
Nature of the experiment: Inhibition constant for the displacement of specific binding of [125I]-ET (Kd=2 nM) bound to rat pituitary membrane. It is filed as tissue-based, Pituitary gland.
Compound `CC[C@H](C)[C@H](NC(=O)[C@H](CC(=O)O)NC(=O)[C@H](CC(C)C)N1C(=O)N[C@H](Cc2c[nH]c3ccccc23)C1=O)C(=O)N[C@H](C(=O)N[C@@H](Cc1c[nH]c2ccccc12)C(=O)O)[C@@H](C)CC` (X1-DIIW-OH) registered a Ki of 6 µM.

Take `CC[C@H](C)[C@H](NC(=O)[C@H](CC(=O)O)NC(=O)[C@H](CC(C)C)NC(=O)[C@H](N)Cc1c[nH]c2ccccc12)C(=O)N[C@H](C(=O)N[C@@H](Cc1c[nH]c2ccccc12)C(=O)O)[C@@H](C)CC`: the Ki turned out to be 55 µM.

The next experiment concerns the target T2, Gonadotropin-releasing hormone receptor (Rattus norvegicus, UniProt P30969).
T2 sequence (P30969 whole entry): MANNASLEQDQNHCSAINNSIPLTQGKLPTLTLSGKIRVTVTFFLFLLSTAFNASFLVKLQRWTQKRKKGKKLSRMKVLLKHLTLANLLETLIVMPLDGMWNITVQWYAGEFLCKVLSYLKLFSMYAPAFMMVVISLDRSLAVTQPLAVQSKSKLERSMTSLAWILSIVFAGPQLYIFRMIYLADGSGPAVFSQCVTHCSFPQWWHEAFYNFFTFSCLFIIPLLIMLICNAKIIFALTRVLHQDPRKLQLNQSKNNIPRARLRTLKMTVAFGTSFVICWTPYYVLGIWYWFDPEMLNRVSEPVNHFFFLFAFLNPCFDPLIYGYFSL
Description: Inhibition constant for the displacement of specific binding of [125I][D-Lys6]-GnRH (Kd=177 pM) bound to rat pituitary membranes; No significant binding at 10 uM. Format: cell membranes, Membrane. The essentials:
(§1)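 Membranes from proestrous Wistar-derived rat pituitaries (25 μg protein/tube) incubated 90 min at 4 °C with 23.5 pM 125I-[D-Lys6]GnRH plus increasing unlabeled peptide (up to 10 μM, DMSO ≤1%) in 10 mM Tris-HCl/0.1% BSA. Filtration on GF/C, gamma counting. Nonspecific binding from 1 μM [D-Lys6]GnRH. Ki fitted from displacement curves; two experiments in triplicate, mean ± SEM.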
On to `CC[C@H](C)[C@H](N)C(=O)N[C@H](C(=O)N[C@@H](Cc1c[nH]cn1)C(=O)N[C@H](Cc1c[nH]c2ccccc12)C(=O)N[C@@H](CC(C)C)C(=O)N[C@@H](CC(=O)O)C(=O)O)[C@@H](C)CC`, for which the Ki entry is “Not Active”.

`CC[C@H](C)[C@H](N)C(=O)N[C@H](C(=O)N[C@@H](Cc1ccccc1)C(=O)N[C@H](Cc1c[nH]c2ccccc12)C(=O)N[C@@H](CC(C)C)C(=O)N[C@@H](CC(=O)O)C(=O)O)[C@@H](C)CC`: the Ki result was “Not Active”.

The next experiment concerns the target T2, Gonadotropin-releasing hormone receptor. Nature of the experiment: Inhibition constant for the displacement of specific binding of [125I][D-Lys6]-GnRH (Kd=177 pM) bound to rat pituitary membranes. Format: cell membranes, Membrane. The procedure, abridged:
as §1
In the case of `CC[C@H](C)[C@H](NC(=O)[C@H](CCCNC(=N)N)NC(=O)[C@H](CC(C)C)NC(=O)[C@@H](Cc1c[nH]c2ccccc12)NC(C)=O)C(=O)N[C@H](C(=O)N[C@@H](Cc1c[nH]c2ccccc12)C(=O)O)[C@@H](C)CC`, the Ki stood at 2 µM. This counts as single-digit micromolar.

The compound `CC[C@H](C)[C@H](N)C(=O)N[C@H](C(=O)N[C@@H](Cc1c[nH]c2ccccc12)C(=O)N[C@H](Cc1c[nH]cn1)C(=O)N[C@@H](CC(C)C)C(=O)N[C@@H](CC(=O)O)C(=O)O)[C@@H](C)CC` showed a Ki of 0.5 µM.

As for `CC[C@H](C)[C@@H]1NC(=O)CSC[C@@H](C(=O)O)NC(=O)[C@H](CC(C)C)NC(=O)[C@@H](Cc2c[nH]c3ccccc23)NC(=O)[C@H](Cc2c[nH]c3ccccc23)NC(=O)[C@H]([C@@H](C)CC)NC1=O`, the affinity, expressed as Ki, was 0.32 µM.

Compound `CC[C@H](C)[C@H](NC(=O)[C@H](CC(=O)O)NC(=O)[C@H](CC(C)C)NC(=O)[C@@H](Cc1c[nH]c2ccccc12)NC(C)=O)C(=O)N[C@H](C(=O)N[C@@H](Cc1c[nH]c2ccccc12)C(=O)O)[C@@H](C)CC` (Ac-[dW]LDIIW-OH) registered a Ki of 1.9 µM.

Compound `CC[C@H](C)[C@H](N)C(=O)N[C@H](C(=O)N[C@@H](Cc1c[nH]c2ccccc12)C(=O)N[C@H](Cc1ccccc1)C(=O)N[C@@H](CC(C)C)C(=O)N[C@@H](CC(=O)O)C(=O)O)[C@@H](C)CC` gave a Ki of 8 µM.

Compound `CC[C@H](C)[C@H](NC(=O)[C@H](CC(=O)O)NC(=O)[C@H](CC(C)C)N1C(=O)N[C@H](Cc2c[nH]c3ccccc23)C1=O)C(=O)N[C@H](C(=O)N[C@@H](Cc1c[nH]c2ccccc12)C(=O)O)[C@@H](C)CC` (X1-DIIW-OH) displayed a Ki of 0.23 µM.

For `CC[C@H](C)[C@H](NC(=O)[C@H](CC(=O)O)NC(=O)[C@H](CC(C)C)NC(=O)[C@H](N)Cc1c[nH]c2ccccc12)C(=O)N[C@H](C(=O)N[C@@H](Cc1c[nH]c2ccccc12)C(=O)O)[C@@H](C)CC`, affinity was put at a Ki of 8 µM.

In turn, `CC[C@H](C)[C@H](N)C(=O)N[C@H](C(=O)N[C@@H](Cc1c[nH]c2ccccc12)C(=O)N[C@H](C)C(=O)N[C@@H](CC(C)C)C(=O)N[C@@H](CC(=O)O)C(=O)O)[C@@H](C)CC` came in with a Ki of over 10 µM.

With `CC[C@H](C)[C@@H]1NC(=O)[C@H](CC(=O)O)NC(=O)[C@H](CC(C)C)NC(=O)[C@@H](Cc2c[nH]c3ccccc23)NC(=O)[C@H](Cc2c[nH]c3ccccc23)NC(=O)[C@H]([C@@H](C)CC)NC1=O`, affinity was put at a Ki of 0.7 µM.

Compound `CC[C@H](C)[C@H](N)C(=O)N[C@H](C(=O)N[C@@H](Cc1c[nH]c2ccccc12)C(=O)N[C@H](Cc1c[nH]c2ccccc12)C(=O)N[C@@H](CC(C)C)C(=O)N[C@@H](CC(=O)O)C(=O)O)[C@@H](C)CC` registered a Ki of 0.7 µM. This counts as sub-micromolar.

Compound `CC[C@H](C)[C@H](N)C(=O)N[C@H](C(=O)N[C@@H](Cc1c[nH]c2ccccc12)C(=O)N[C@@H](Cc1c[nH]c2ccccc12)C(=O)N[C@@H](CC(C)C)C(=O)N[C@@H](CC(=O)O)C(=O)O)[C@@H](C)CC` yielded a Ki of 4 µM. Compared with the last compound, the Ki is about 5.7-fold higher.
